Converted amounts (≈) assume the structure as drawn.
Key:
Plasmodium falciparum = test: Antimalarial activity against Plasmodium falciparum K1 in human plasma assessed as inhibition of hypoxanthine uptake by intraerythrocytic malaria parasites by hypoxanthine incorporation assay; format: functional, organism-based
Outline: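 K1 or TM90-C2A parasites were sorbitol-synchronized and cultured in RPMI 1640. Drug was diluted in drug-free human serum (0.04–40 ng/ml) or subject plasma was diluted twofold (8–8,192). Parasites were added at 2% hematocrit, 1% parasitemia (>95% rings), and [3H]hypoxanthine uptake was measured over 48 h. IC50 or ID50 came from concentration or dilution-response curves. Equivalent concentration = ID50 × IC50.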

Plasma [1] = test: AUC in healthy human plasma assessed as metabolite BAY 78-1789 AUC at 40 mg, po administered as two 20 mg immediate release tablets daily for 3 days during 10 hrs overnight fasting state measured after 1 day; format: ADME, organism-based; set-up: time < 10 hr, dose 40 mg, route oral; settings: in vivo
Outline: (§1)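 Healthy Caucasian male volunteers took 40 mg (two 20-mg IR tablets) or 80 mg (four tablets) orally once daily for 3 days, with 240 ml water after a 10-h fast. Plasma was sampled predose to 14 h after the first and last doses. M1/M2/M3 were quantified by LC/MS-MS MRM against a D4-labelled internal standard. Cmax was read from observed data and AUC by log-linear trapezoidal rule, noncompartmental, geometric means.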

Plasma [2] = test: AUC in healthy human plasma assessed as metabolite BAY 78-1789 AUC at 80 mg, po administered as four 20 mg immediate release tablets daily for 3 days during 10 hrs overnight fasting state measured after 3 day; format: ADME, organism-based; set-up: dose 80 mg, time < 10 hr, route oral; settings: in vivo; outline: as §1
Plasma [3] = test: AUC (0 to infinity) in healthy human plasma assessed as metabolite BAY 78-1789 AUC (0 to infinity) at 80 mg, po administered as single ascending doses during 10 hrs overnight fasting state; format: ADME, organism-based; set-up: dose 80 mg, time infinity, route oral; settings: in vivo
Outline: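 Healthy Caucasian male volunteers, single oral dose of 80 mg as four 20-mg immediate-release tablets, taken with 240 ml water after a 10-h overnight fast. Lithium-heparin venous blood was drawn predose and at 0.25–14 h, and plasma was stored frozen. Metabolites M1/M2/M3 were measured by LC/MS-MS (positive-ion MRM, deuterated internal standard). Noncompartmental analysis, AUC by log-linear trapezoidal rule extrapolated to infinity (Clast/kel), geometric means.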

Plasma [4] = test: Ratio of AUC (0 to infinity) for metabolite BAY 78-1789 to AUC (0 to infinity) for compound in healthy human plasma at 40 mg, po administered as single dose for 3 days measured after 1 day; format: ADME, organism-based; settings: in vivo, 24 h
Outline: (§2)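 Healthy Caucasian men (8 active, 4 placebo per dose) dosed with tablets daily for 3 days after 10-h fast. Plasma sampled 0.25–14 h after first and last doses. Parent and metabolites M1–M3 measured by LC/MS-MS (200 µl plasma). Metabolic ratio is metabolite AUC0-∞ divided by parent AUC0-∞ (log-linear trapezoidal, extrapolated by last concentration/kel). First vs third dose compared by paired t test.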

Plasma [5] = test: Cmax in healthy human plasma assessed as metabolite BAY 78-1789 Cmax at 40 mg, po administered as two 20 mg immediate release tablets daily for 3 days during 10 hrs overnight fasting state measured after 3 day; format: ADME, organism-based; set-up: dose 40 mg, route oral; settings: in vivo, 72 h
Outline: (§3)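 Healthy Caucasian males took tablets once daily for 3 days with 240 ml water after a 10-h fast. Heparinised blood was drawn predose and at 0.25–14 h after the first and last doses. Plasma parent drug and metabolites M1–M3 were measured by LC/MS-MS (MRM, deuterated internal standard). Noncompartmental analysis gave Cmax observed, t1/2 = 0.693/kel and MRT = AUMC/AUC. Values are geometric means.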

Plasma [6] = test: Half-life in healthy human plasma assessed as metabolite BAY 78-1789 half-life at 80 mg, po administered as single ascending doses during 10 hrs overnight fasting state; format: ADME, organism-based; settings: in vivo
Outline: (§4)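 Healthy Caucasian male volunteers, single oral dose with 240 ml water after a 10-h overnight fast. Heparinised venous blood was drawn predose and at 0.25–14 h. Plasma was stored frozen. Parent drug and metabolites M1–M3 were measured by LC/MS-MS (MRM, deuterated internal standard). Noncompartmental analysis gave Cmax observed, t1/2 = 0.693/kel (terminal regression) and MRT = AUMC/AUC. Values are geometric means.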

Plasma [7] = test: Ratio of AUC (0 to infinity) for metabolite BAY 78-1789 to AUC (0 to infinity) for compound in healthy human plasma at 40 mg, po administered as single dose for 3 days measured after 3 days; format: ADME, organism-based; settings: in vivo, 72 h; outline: as §2
Plasma [8] = test: Cmax in healthy human plasma assessed as metabolite BAY 78-1789 Cmax at 40 mg, po administered as two 20 mg immediate release tablets daily for 3 days during 10 hrs overnight fasting state measured after 1 day; format: ADME, organism-based; set-up: dose 40 mg, route oral; settings: in vivo, 24 h; outline: as §3
Plasma [9] = test: AUC in healthy human plasma assessed as metabolite BAY 78-1789 AUC at 80 mg, po administered as four 20 mg immediate release tablets daily for 3 days during 10 hrs overnight fasting state measured after 1 day; format: ADME, organism-based; set-up: dose 80 mg, time < 10 hr, route oral; settings: in vivo; outline: as §1
Plasma [10] = test: Half life in healthy human plasma assessed as metabolite BAY 78-1789 Half life at 40 mg, po administered as two 20 mg immediate release tablets daily for 3 days during 10 hrs overnight fasting state measured after 1 day; format: ADME, organism-based; settings: in vivo, 24 h; outline: as §3
Plasma [11] = test: Ratio of AUC (0 to infinity) for metabolite BAY 78-1789 to AUC (0 to infinity) for compound in healthy human plasma at 80 mg, po administered as single dose for 3 days measured after 1 day; format: ADME, organism-based; settings: in vivo, 24 h; outline: as §2
Plasma [12] = test: Ratio of AUC (0 to infinity) for metabolite BAY 78-1789 to AUC (0 to infinity) for compound in healthy human plasma at 80 mg, po administered as single dose for 3 days measured after 3 days; format: ADME, organism-based; settings: in vivo, 72 h; outline: as §2
Plasma [13] = test: Tmax in healthy human plasma assessed as metabolite BAY 78-1789 Tmax at 40 mg, po administered as two 20 mg immediate release tablets daily for 3 days during 10 hrs overnight fasting state measured after 1 day; format: ADME, organism-based; settings: in vivo, 24 h
Outline: (§5)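 Healthy Caucasian men (8 active, 4 placebo per dose) dosed with tablets daily for 3 days after 10-h fast. Lithium-heparin plasma sampled predose and 0.25–14 h after day-1 and day-3 doses, stored frozen. Parent and M1–M3 quantified by LC/MS-MS in positive-ion MRM. Tmax taken directly from observed individual data.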

Plasma [14] = test: AUC in healthy human plasma assessed as metabolite BAY 78-1789 AUC at 40 mg, po administered as two 20 mg immediate release tablets daily for 3 days during 10 hrs overnight fasting state measured after 3 day; format: ADME, organism-based; set-up: time < 10 hr, dose 40 mg, route oral; settings: in vivo; outline: as §1
Plasma [15] = test: Tmax in healthy human plasma assessed as metabolite BAY 78-1789 Tmax at 40 mg, po administered as two 20 mg immediate release tablets daily for 3 days during 10 hrs overnight fasting state measured after 3 day; format: ADME, organism-based; settings: in vivo, 72 h; outline: as §5
Plasma [16] = test: Cmax in healthy human plasma assessed as metabolite BAY 78-1789 Cmax at 80 mg, po administered as four 20 mg immediate release tablets daily for 3 days during 10 hrs overnight fasting state measured after 1 day; format: ADME, organism-based; set-up: dose 80 mg, route oral; settings: in vivo, 24 h; outline: as §3
Plasma [17] = test: Half life in healthy human plasma assessed as metabolite BAY 78-1789 Half life at 40 mg, po administered as two 20 mg immediate release tablets daily for 3 days during 10 hrs overnight fasting state measured after 3 day; format: ADME, organism-based; settings: in vivo, 72 h; outline: as §3
Plasma [18] = test: Half life in healthy human plasma assessed as metabolite BAY 78-1789 Half life at 80 mg, po administered as four 20 mg immediate release tablets daily for 3 days during 10 hrs overnight fasting state measured after 3 day; format: ADME, organism-based; settings: in vivo, 72 h; outline: as §3
Plasma [19] = test: Tmax in healthy human plasma assessed as metabolite BAY 78-1789 Tmax at 80 mg, po administered as four 20 mg immediate release tablets daily for 3 days during 10 hrs overnight fasting state measured after 1 day; format: ADME, organism-based; settings: in vivo, 24 h; outline: as §5
Plasma [20] = test: Tmax in healthy human plasma assessed as metabolite BAY 78-1789 Tmax at 80 mg, po administered as four 20 mg immediate release tablets daily for 3 days during 10 hrs overnight fasting state measured after 3 day; format: ADME, organism-based; settings: in vivo, 72 h; outline: as §5
Plasma [21] = test: Cmax in healthy human plasma assessed as metabolite BAY 78-1789 Cmax at 80 mg, po administered as single ascending doses during 10 hrs overnight fasting state; format: ADME, organism-based; set-up: dose 80 mg, route oral; settings: in vivo; outline: as §4
Plasma [22] = test: Half life in healthy human plasma assessed as metabolite BAY 78-1789 Half life at 80 mg, po administered as four 20 mg immediate release tablets daily for 3 days during 10 hrs overnight fasting state measured after 1 day; format: ADME, organism-based; settings: in vivo; outline: as §3
Plasma [23] = test: Cmax in healthy human plasma assessed as metabolite BAY 78-1789 Cmax at 80 mg, po administered as four 20 mg immediate release tablets daily for 3 days during 10 hrs overnight fasting state measured after 3 day; format: ADME, organism-based; set-up: dose 80 mg, route oral; settings: in vivo, 72 h; outline: as §3

C[C@@H]1[C@H](O)C[C@H]2[C@@H](C)[C@H](N3CCS(=O)(=O)CC3)O[C@@H]3O[C@]4(C)CC[C@@H]1[C@]32OO4
IC50 (Plasmodium falciparum): 2.3 ng/mL (≈ 5.51 nM)
AUC (Plasma [1]): 95.9 ng·h/mL
AUC (Plasma [2]): 165.1 ng·h/mL
AUC (Plasma [3]): 294.8 ng·h/mL
Ratio (Plasma [4]): 0.54
Cmax (Plasma [5]): 22.5 ng/mL
t1/2 (Plasma [6]): 1.59 h
Ratio (Plasma [7]): 0.47
Cmax (Plasma [8]): 27.8 ng/mL
AUC (Plasma [9]): 213.1 ng·h/mL
t1/2 (Plasma [10]): 1.52 h
Ratio (Plasma [11]): 0.65
Ratio (Plasma [12]): 0.52
Tmax (Plasma [13]): 2 h
AUC (Plasma [14]): 84.9 ng·h/mL
Tmax (Plasma [15]): 2.5 h
Cmax (Plasma [16]): 51.9 ng/mL
t1/2 (Plasma [17]): 1.69 h
t1/2 (Plasma [18]): 1.86 h
Tmax (Plasma [19]): 2 h
Tmax (Plasma [20]): 2.5 h
Cmax (Plasma [21]): 74.3 ng/mL
t1/2 (Plasma [22]): 1.83 h
Cmax (Plasma [23]): 38.2 ng/mL
